Converted amounts (≈) assume the structure as drawn.
What was measured:
Assay type in all cases: functional
Staphylococcus aureus [1] = assay: Antimicrobial activity against hospital acquired methicillin-resistant Staphylococcus aureus 56 by broth microdilution method
Procedure, shortened: (§1)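 Broth microdilution run in triplicate following CLSI guidelines. Isolates were stored at –80°C in double-strength skim milk and subcultured twice on Trypticase soy agar with 5% sheep blood before testing.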

Staphylococcus aureus [2] = assay: Antimicrobial activity against community acquired methicillin-resistant Staphylococcus aureus 146 by broth microdilution method; procedure, shortened: as §1
Staphylococcus aureus [3] = assay: Antimicrobial activity against community acquired methicillin-resistant Staphylococcus aureus 144 by broth microdilution method; procedure, shortened: as §1
Staphylococcus aureus [4] = assay: Antimicrobial activity against hospital acquired methicillin-resistant Staphylococcus aureus 149 by broth microdilution method; procedure, shortened: as §1
Staphylococcus aureus [5] = assay: Antimicrobial activity against methicillin-susceptible Staphylococcus aureus ATCC 29213 by broth microdilution method; procedure, shortened: as §1
Staphylococcus aureus [6] = assay: Antimicrobial activity against methicillin-susceptible Staphylococcus aureus ATCC 25923 by broth microdilution method; procedure, shortened: as §1
Staphylococcus aureus [7] = assay: Antimicrobial activity against community acquired methicillin-resistant Staphylococcus aureus 147 by broth microdilution method; procedure, shortened: as §1
Staphylococcus aureus [8] = assay: Antimicrobial activity against hospital acquired methicillin-resistant Staphylococcus aureus 152 by broth microdilution method; procedure, shortened: as §1

Structure (SMILES)	MIC (Staphylococcus aureus [1]) [µg/mL]	MIC (Staphylococcus aureus [2]) [µg/mL]	MIC (Staphylococcus aureus [3]) [µg/mL]	MIC (Staphylococcus aureus [4]) [µg/mL]	MIC (Staphylococcus aureus [5]) [µg/mL]	MIC (Staphylococcus aureus [6]) [µg/mL]	MIC (Staphylococcus aureus [7]) [µg/mL]	MIC (Staphylococcus aureus [8]) [µg/mL]
CC(=O)NC[C@H]1CN(c2ccc(N3CCOCC3)c(F)c2)C(=O)O1 [LINEZOLID]	8 (≈ 23.7 µM)	–	–	–	–	–	–	–
CCC[C@@H]1C[C@@H](C(=O)N[C@@H]([C@H]2O[C@H](SC)[C@H](O)[C@@H](O)[C@H]2O)[C@H](C)Cl)N(C)C1 [CLINDAMYCIN]	0.25 (≈ 0.588 µM)	0.25 (≈ 0.588 µM)	> 16	0.125 (≈ 0.294 µM)	0.125 (≈ 0.294 µM)	0.125 (≈ 0.294 µM)	0.125 (≈ 0.294 µM)	0.125 (≈ 0.294 µM)
C[C@H]1COc2c(N3CCN(C)CC3)c(F)cc3c(=O)c(C(=O)O)cn1c23.C[C@H]1COc2c(N3CCN(C)CC3)c(F)cc3c(=O)c(C(=O)O)cn1c23.O [LEVOFLOXACIN]	0.25	8	0.5	8	0.25	0.25	8	0.25
CC[C@H]1OC(=O)[C@H](C)[C@@H](O[C@H]2C[C@@](C)(OC)[C@@H](O)[C@H](C)O2)[C@H](C)[C@@H](O[C@@H]2O[C@H](C)C[C@H](N(C)C)[C@H]2O)[C@](C)(O)C[C@@H](C)C(=O)[C@H](C)[C@@H](O)[C@]1(C)O [ERYTHROMYCIN]	32 (≈ 43.6 µM)	> 32	> 32	> 32	1 (≈ 1.36 µM)	0.5 (≈ 0.681 µM)	> 32	1 (≈ 1.36 µM)
C[C@H]1c2cccc(O)c2C(=O)C2=C(O)[C@]3(O)C(=O)C(C(N)=O)=C(O)[C@@H](N(C)C)[C@@H]3[C@@H](O)[C@@H]21.O [DOXYCYCLINE]	8	2	0.5	0.5	0.5	0.25	2	0.5

Source: ChEMBL document CHEMBL1275429, “Pharmacodynamic characterization of ceftobiprole in experimental pneumonia caused by phenotypically diverse Staphylococcus aureus strains” (Antimicrob Agents Chemother, 2008)
